Assay [1] deals with T1, Histamine H4 receptor (Homo sapiens, UniProt Q9H3N8). Description: Inhibition of the forskolin-stimulated cAMP production in SK-N-MC cells expressing human Histamine H4 receptor. The format is functional, cell-based.
In assay [2] the target is T1, Histamine H4 receptor. Description: Histamine H4 receptor competition binding using [3H]Na-methylhistamine.
Assay [3] has as its target T2, Histamine H3 receptor (Homo sapiens, UniProt Q9Y5N1). Description: Efficacy measured for human Histamine H3 receptor relative to histamine. The assay is classed as functional.
The target in assay [4] is T2, Histamine H3 receptor. Description: Inhibition of the forskolin-stimulated cAMP production in SK-N-MC cells expressing human Histamine H3 receptor. The assay is classed as functional, cell-based.
Assay [5] concerns the target T2, Histamine H3 receptor. Description: Histamine H3 receptor competition binding using [3H]Na-methylhistamine.
For assay [6], the target named is T1, Histamine H4 receptor. Description: Efficacy measured for human Histamine H4 receptor relative to histamine. The assay is classed as functional.
The target in assay [7] is T2, Histamine H3 receptor. The assay is described as follows: Compound was tested for H3 receptor competition binding using [3H]- Na-methylhistamine. The essentials: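 Homogenates of SK-N-MC cells stably expressing human H3 receptor, in 50 mM Na2HPO4 pH 7.4, incubated 1 h at 37 °C with 1.0 nM [3H]Nα-methylhistamine with or without competitor. Filtration through GF/C filters pretreated with 0.3% polyethylenimine, three washes with ice-cold 25 mM Tris-HCl, 145 mM NaCl pH 7.4, then scintillation counting.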

Assay [8] concerns the target T2, Histamine H3 receptor. The assay is described as follows: Inhibition of the forskolin-stimulated cAMP production in SK-N-MC cells expressing human Histamine H3 receptor; Not effective. The format is functional, cell-based. Background: Cyclic AMP is a second messenger, typically raised through Gs and lowered through Gi signalling.

The source made the active and inactive calls. No cut-off for these calls is given here.

What is called EC50 is the concentration needed to bring the measured effect to its halfway point. A high value points to a less potent agent. The Ki is a dissociation constant, usually derived from enzyme kinetics or from competition with a known ligand. A high value points to weaker binding.

T1 sequence (Q9H3N8 whole entry): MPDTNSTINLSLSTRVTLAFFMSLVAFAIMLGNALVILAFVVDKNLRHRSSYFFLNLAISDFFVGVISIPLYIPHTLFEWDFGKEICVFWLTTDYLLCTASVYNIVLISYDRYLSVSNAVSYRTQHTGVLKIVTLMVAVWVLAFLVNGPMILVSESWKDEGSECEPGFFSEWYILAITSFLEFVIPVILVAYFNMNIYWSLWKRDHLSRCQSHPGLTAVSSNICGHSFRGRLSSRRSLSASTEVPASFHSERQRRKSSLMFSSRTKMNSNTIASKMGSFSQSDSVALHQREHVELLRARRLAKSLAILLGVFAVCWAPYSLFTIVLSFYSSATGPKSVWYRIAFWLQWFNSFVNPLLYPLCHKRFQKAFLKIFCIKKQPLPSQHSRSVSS
T2 sequence (Q9Y5N1 whole entry): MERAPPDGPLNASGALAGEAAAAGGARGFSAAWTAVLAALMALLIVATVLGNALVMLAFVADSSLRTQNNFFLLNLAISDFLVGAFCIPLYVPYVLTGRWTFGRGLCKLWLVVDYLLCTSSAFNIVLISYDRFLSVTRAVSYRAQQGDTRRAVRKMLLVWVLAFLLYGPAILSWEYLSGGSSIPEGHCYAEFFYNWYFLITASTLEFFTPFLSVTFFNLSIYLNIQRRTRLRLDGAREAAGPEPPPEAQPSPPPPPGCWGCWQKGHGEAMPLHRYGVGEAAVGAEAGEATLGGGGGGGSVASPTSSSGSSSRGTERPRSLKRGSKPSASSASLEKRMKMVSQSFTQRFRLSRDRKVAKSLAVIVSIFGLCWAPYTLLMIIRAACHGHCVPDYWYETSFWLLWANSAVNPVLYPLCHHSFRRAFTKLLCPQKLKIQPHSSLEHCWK

In turn, `C/N=C(\NC#N)NC[C@H]1CC[C@H](c2c[nH]cn2)O1` gave an EC50 in assay [1] of 77.6 nM. In assay [2], the affinity, expressed as Ki, was 126 nM. In addition, the Efficacy in assay [3] amounted to 0.79.
Turning to `c1ccc(COC[C@H]2CC[C@H](c3c[nH]cn3)O2)cc1`, the results for the EC50 in assay [4] and in assay [1] were 91.2 nM and 741 nM, respectively. Besides, the figures for the Ki in assay [2] and in assay [5] were 1050 nM and 245 nM, respectively. Moreover, the results for the Efficacy in assay [3] and in assay [6] were 0.97 and 0.46, respectively.
As for `NC[C@H]1C=C[C@H](c2c[nH]cn2)O1`, the results for the EC50 in assay [4] and in assay [1] were 269 nM and 24000 nM, respectively. Besides, the figures for the Ki in assay [2] and in assay [5] were 11700 nM and 1020 nM, respectively. The Efficacy in assay [3] is 1; in assay [6], 0.76.
Molecule `C/N=C(\NC#N)NC[C@@H]1CC[C@H](c2c[nH]cn2)O1` (single isomer, unassigned) gave an EC50 in assay [1] of 224 nM. The molecule further had a Ki in assay [2] of 224 nM. The results for the Efficacy in assay [3] and in assay [6] were 0.43 and 1.01, respectively.
Turning to `NC[C@@H]1CC[C@H](c2c[nH]cn2)O1` (single isomer, unassigned), the figures for the EC50 in assay [4] and in assay [1] were 776 nM and 5500 nM, respectively. Also, the Ki was 2510 nM in assay [2] and 2040 nM in assay [5]. The values for the Efficacy in assay [3] and in assay [6] were 1.06 and 0.88, respectively.
For `c1ccc(COC[C@@H]2CC[C@H](c3c[nH]cn3)O2)cc1`, the EC50 is 191 nM in assay [4] and 135 nM in assay [1]. Moreover, the Ki in assay [2] is 437 nM; in assay [5], 331 nM. Further, the values for the Efficacy in assay [3] and in assay [6] were 1.06 and 0.91, respectively.
Turning to `NC[C@@H]1CC[C@@H](c2c[nH]cn2)O1`, the half-maximal effective concentration (EC50) was 105 nM in assay [4] and 30900 nM in assay [1]. For the same molecule, the Ki in assay [2] was 12900 nM; in assay [5], 219 nM. Further, the Efficacy turned out to be 0.91 in assay [3] and 0.6 in assay [6].
Consider `c1ccc(COC[C@@H]2CC[C@@H](c3c[nH]cn3)O2)cc1`, for which the values for the EC50 in assay [4] and in assay [1] were 9550 nM and 12900 nM, respectively. Besides, the Ki in assay [2] was 21400 nM; in assay [7] it was 10500 nM. The Efficacy in assay [3] is 0.66; in assay [6] it was 0.49.
Consider `NC[C@H]1C=C[C@@H](c2c[nH]cn2)O1` (single isomer, unassigned), for which the EC50 in assay [4] was over 100000 nM; in assay [1], 75900 nM. The results for the Ki in assay [2] and in assay [7] were 12000 nM and 20000 nM, respectively. This molecule also registered an Efficacy in assay [6] of 0.71.
With `NC[C@@H]1C=C[C@@H](c2c[nH]cn2)O1`, the EC50 was 2820 nM in assay [4] and 85100 nM in assay [1]. The Ki in assay [2] was over 100000 nM; in assay [5] it was 2510 nM. The Efficacy in assay [3] was found to be 0.75; in assay [6] it was 0.85.
With `NC[C@H]1CC[C@@H](c2c[nH]cn2)O1` (single isomer, unassigned), the EC50 is 813 nM in assay [4] and 7590 nM in assay [1]. For the same molecule, the Ki was 6460 nM in assay [2] and 1700 nM in assay [5]. Moreover, the Efficacy in assay [3] came to 0.95; in assay [6], 1.02.
With `C/N=C(\NC#N)NC[C@@H]1CC[C@@H](c2c[nH]cn2)O1`, it took 21400 nM to reach a half-maximal effect in assay [1] (EC50). For the same molecule, the affinity in assay [2], expressed as Ki, was 20400 nM. The same molecule yielded an Efficacy in assay [6] of 1.06.
Turning to `NC[C@H]1CC[C@H](c2c[nH]cn2)O1` [IMIFURAMINE], the EC50 in assay [4] is 44.7 nM; in assay [1], 2000 nM. Further, the Ki in assay [2] was 891 nM; in assay [5], 229 nM. For the same molecule, the results for the Efficacy in assay [3] and in assay [6] were 1.04 and 0.7, respectively.
Take `NC[C@@H]1C=C[C@H](c2c[nH]cn2)O1` (single isomer, unassigned): the EC50 in assay [4] was 26900 nM; in assay [1], 40700 nM. The figures for the Ki in assay [2] and in assay [5] were 21900 nM and 11500 nM, respectively. Moreover, the Efficacy turned out to be 0.93 in assay [3] and 0.74 in assay [6].
Turning to `C/N=C(\NC#N)NC[C@H]1CC[C@@H](c2c[nH]cn2)O1` (single isomer, unassigned), the NE entry in assay [8] is “inactive”. In addition, the Efficacy in assay [3] is under 0.1; in assay [6], 1.07.
Consider `c1ccc(COC[C@H]2CC[C@@H](c3c[nH]cn3)O2)cc1`, for which the EC50 is 9770 nM in assay [4] and 11500 nM in assay [1]. For the same molecule, the inhibition constant (Ki) was 13500 nM in assay [2] and 6920 nM in assay [5]. For the same molecule, the Efficacy in assay [3] came to 0.86; in assay [6], 0.82.

For the origin of these results see ChEMBL document CHEMBL1145842, “A selective human H(4)-receptor agonist: (-)-2-cyano-1-methyl-3-[(2R,5R)-5- [1H-imidazol-4(5)-yl]tetrahydrofuran-2-y] methylguanidine” (J Med Chem, 2003).
